Sampled rows, rich in hits. Any-hit rate of the full collection: about 2.3%.
OXTR agonist: human OXTR agonists, primary screen, fluorescence, CHO-OTR cells, Fluo-8 calcium | Oxytocin receptor (Homo sapiens), P30559 | Fluo-8 calcium fluorescence; normalized: DMSO 0%, oxytocin 100% | activation, % at 3 µM | actives 0.32% (n = 320,000);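 active means activation above the mean of all tested compounds plus 3 SD, cutoff set per screening run, cut at about 20% in these data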;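 further: peak over basal fluorescence ratio from a 100 s FLIPR kinetic read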
Target sequence (P30559 whole entry, looked up): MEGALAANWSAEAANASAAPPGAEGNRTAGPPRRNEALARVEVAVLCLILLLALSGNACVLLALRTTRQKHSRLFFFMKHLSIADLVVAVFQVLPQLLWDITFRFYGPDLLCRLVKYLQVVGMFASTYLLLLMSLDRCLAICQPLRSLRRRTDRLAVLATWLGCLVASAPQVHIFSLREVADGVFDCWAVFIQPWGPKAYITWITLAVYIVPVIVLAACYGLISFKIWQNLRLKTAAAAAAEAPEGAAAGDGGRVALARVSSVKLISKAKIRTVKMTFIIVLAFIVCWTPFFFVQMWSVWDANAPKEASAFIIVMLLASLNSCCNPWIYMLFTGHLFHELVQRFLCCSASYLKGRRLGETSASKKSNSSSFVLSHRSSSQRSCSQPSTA
OXTR potentiate: human OXTR potentiators, primary screen, fluorescence, CHO-OTR cells, Fluo-8 calcium. Oxytocin receptor (Homo sapiens), P30559. activation, % at 3 µM. AID 2445, 2010. Fluo-8 calcium fluorescence, potentiator mode; 0% = oxytocin EC15, 100% = EC100. actives 0.061% (n = 320,000);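 active means activation above that plate's cutoff, the mean activation of tested compounds plus 3 SD, cut at about 6.6% in these data, passing the limit was not always enough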
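Assay system: CHO cell line stably expressing human OTR | Also added: Oxytocin at about EC15, sub-maximal agonist stimulus | Times: Compound 6 min at room temperature before oxytocin, 100 s read | Measured by: Fluo-8 intracellular calcium fluorescence, ex 470-495, em 515-575 nm | Controls: EC15 oxytocin alone as 0%, 75 nM oxytocin as 100%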
TAAR1 ag: human TAAR1 agonists, primary screen, Fluo-8 calcium fluorescence, CHO RD-HGA16 cells | Trace amine-associated receptor 1 (Homo sapiens), Q96RJ0 | vehicle wells 0%, saturating PEA agonist 100% | activation, % at 3 µM | actives 0.99% (n = 360,000) | AID 624467, 2012;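 active means activation above the mean activation of all test compounds in the run plus 3 SD, cut at about 38% in these data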
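System: CHO RD-HGA16 cells carrying human TAAR1 plus Gα16; Incubation: 17-24 h seeding, 75 min 37 °C dye, 30 min RT; Measured by: Fluo-8 fluorescence, 5 s baseline then 140 s kinetic read; Control set: DMSO and PEA EC100; Replication: single well for each compound.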
TAAR1 antagonist: human TAAR1 antagonists, primary screen, Fluo-8 calcium fluorescence, CHO RD-HGA16 cells; AID 624466, 2012; antagonist; inhibition, % at 3 µM; actives 1.5% (n = 360,000);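 active means inhibition above a per-plate cutoff, the mean inhibition of test compounds on that plate plus 3 SD, cut at about 49% in these data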
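Test system: CHO RD-HGA16 cells bearing hTAAR1 | Reagent: β-PEA, EC80 | Compound dosing: 3 µM, single point | Schedule: Dye loading 75 min at 37 °C, then 30 min room temperature | Signal: Calcium fluorescence with Fluo-8 | Evaluation: Percent inhibition of PEA-evoked calcium signal, max/basal emission ratio | Control set: DMSO-only wells and EC80 β-PEA-stimulated wells | Repeats: Singlicate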
V1aR counter: agonists of human V1a receptor, primary screen, counter-screen for OXTR agonist project, fluorescence, CHO-V1R cells. Fluo-8 calcium fluorescence, agonist mode; 0% DMSO, 100% 3 nM vasopressin. activation, % at 3 µM. actives 0.25% (n = 320,000). AID 2797, 2010;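 active means activation above the mean activation of all tested compounds plus 3 SD, per screening run, cut at about 20% in these data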;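 further: signal is peak over basal fluorescence ratio across a 100 second FLIPR read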
Target sequence (P37288 whole entry, looked up): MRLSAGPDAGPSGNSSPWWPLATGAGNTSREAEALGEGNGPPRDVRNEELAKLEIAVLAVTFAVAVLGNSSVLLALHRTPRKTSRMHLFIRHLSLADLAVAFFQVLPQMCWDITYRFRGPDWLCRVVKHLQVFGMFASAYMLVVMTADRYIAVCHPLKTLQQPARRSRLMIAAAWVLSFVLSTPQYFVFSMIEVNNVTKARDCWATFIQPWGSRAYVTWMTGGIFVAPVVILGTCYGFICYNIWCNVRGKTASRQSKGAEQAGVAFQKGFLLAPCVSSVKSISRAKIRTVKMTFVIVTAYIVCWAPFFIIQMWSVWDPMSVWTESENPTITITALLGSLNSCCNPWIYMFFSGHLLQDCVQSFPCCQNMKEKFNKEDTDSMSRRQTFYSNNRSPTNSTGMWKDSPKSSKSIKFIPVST
TAAR1 nonsel count: nonselective antagonists in TAAR1 counter-screen cells, counter-screen for hTAAR1 antagonist project, cell-based, fluorescence, calcium; shares compounds with TAAR1 antagonist; counterscreen cell line, antagonist mode; inhibition, % at 3 µM; actives 77% (n = 2,400); AID 651780, 2012; in the data active means inhibition above about 22%;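 further: CHO-Ga16 host cells stimulated with ATP at an EC80 level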
TAAR1 ant conf: human TAAR1 antagonists, retest of hits, confirmation, cell-based, fluorescence; shares compounds with TAAR1 antagonist; TAAR1-expressing cells, fluorescence antagonist read-out; inhibition, % at 3 µM; actives 40% (n = 2,400); AID 651785, 2012; in the data active means inhibition above about 49%;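 further: CHO-Ga16 host cells challenged with agonist PEA near its EC80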
Ga16 nonsel ag: calcium activation in Ga16-expressing cells, counter-screen for TAAR1 antagonist project, cell-based, fluorescence. shares compounds with TAAR1 antagonist. agonist counterscreen. activation, % at 3 µM. actives 18% (n = 2,400). AID 651953, 2012; in the data active means activation above about 12%
TAAR1 ag count: TAAR1 activation by candidate antagonists – cell-based, fluorescence, counter-screen for TAAR1 antagonist project; shares compounds with TAAR1 antagonist; hTAAR1 cell line, agonist mode; activation, % at 3 µM; actives 2% (n = 2,400); in the data active means activation above about 37%;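 further: CHO cells stably expressing TAAR1 with calcium dye readout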
Large screens that a line does not name were inactive (follow-up assays come after a bar, where shown).

Cc1cccc(OCC(=O)Nc2cccc(C(=O)NCC(C)C)c2)c1	TAAR1 antagonist 70 | TAAR1 nonsel count inactive | TAAR1 ant conf inactive | Ga16 nonsel ag inactive | TAAR1 ag count inactive
O=C(c1cc(-c2ccccc2Cl)nc2ccccc12)N1CCN(c2ccccc2O)CC1	TAAR1 antagonist 59 | TAAR1 nonsel count 22 | TAAR1 ant conf inactive | Ga16 nonsel ag inactive | TAAR1 ag count inactive
CCc1nc2ccc(C(=O)Nc3ccc(OC)c(OC)c3)cn2c1N(C)Cc1ccc(OC)cc1	none (no result: OXTR agonist, OXTR potentiate, V1aR counter)
Cc1ncc(CO)c2c1Oc1nc(-c3ccccc3)nc(SCC(=O)N(C)c3ccccc3)c1C2	TAAR1 antagonist 62 | TAAR1 nonsel count 27 | TAAR1 ant conf inactive | Ga16 nonsel ag inactive | TAAR1 ag count inactive
COc1ccc(-c2cc(C(=O)N3CCN(c4ccccc4O)CC3)c3ccccc3n2)cc1OC	TAAR1 antagonist 74 | TAAR1 nonsel count 26 | TAAR1 ant conf inactive | Ga16 nonsel ag inactive | TAAR1 ag count inactive
COC(=O)[C@@]1(Cc2ccc(F)cc2)[C@H]2c3cc(C(=O)N(C)C)n(CCCNc4ncc(C(F)(F)F)cc4Cl)c3C[C@H]2CN1C(=O)c1ccccc1	none (no result: OXTR agonist, OXTR potentiate, V1aR counter)
COc1cccc(C(=O)Nc2ccc3c(c2)CCCN3C(=O)c2cccs2)c1OC	TAAR1 antagonist 50.1 | TAAR1 nonsel count 24.0 | TAAR1 ant conf inactive | Ga16 nonsel ag inactive | TAAR1 ag count inactive
S=C(SCc1cc(Cl)cc2c1OCOC2)N1CCSCC1	none (no result: OXTR agonist, OXTR potentiate, V1aR counter)
Cc1cccc(C(=O)Oc2ccc(/C=N/NC(=O)c3ccc(O)cc3)cc2)c1	TAAR1 antagonist 73 (no result: OXTR agonist, OXTR potentiate, V1aR counter) | TAAR1 nonsel count 37 | TAAR1 ant conf 54 | Ga16 nonsel ag inactive | TAAR1 ag count inactive
O=C(C(=O)N1CCC(CNS(=O)(=O)c2ccc(F)cc2)CC1)c1cc2ccccc2o1	none (no result: OXTR agonist, OXTR potentiate, V1aR counter)
Cc1nn(-c2ccc([N+](=O)[O-])cc2)c2c1C(c1cccc(Br)c1)N1C(=N2)C(=O)Nc2ccccc21 (configuration not stated)	none
Cc1ccc(C(=O)N2CCC3(CC2)Oc2ccc(Cl)cc2C(=O)C32CC(c3cccnc3)=NO2)s1 (configuration not stated)	none
Cn1nc(C(=O)N2CCN(c3cccc(Cl)c3)CC2)c2c1-c1ccccc1S(=O)(=O)C2	none
OC[C@@H]1CN(Cc2ccc(F)cc2)C[C@H](n2cnc3c(N4CCN(c5ccccc5)CC4)ncnc32)O1	TAAR1 antagonist 64 (no result: OXTR agonist, OXTR potentiate, V1aR counter) | TAAR1 nonsel count 36 | TAAR1 ant conf 55 | Ga16 nonsel ag 18 | TAAR1 ag count inactive
O=C(c1ccncc1)c1ccc(N2CCN(C3CC(=O)N(Cc4cccs4)C3=O)CC2)cc1 (configuration not stated)	TAAR1 antagonist 58 | TAAR1 nonsel count 36 | TAAR1 ant conf 50 | Ga16 nonsel ag 14 | TAAR1 ag count inactive
COc1cc(-c2cc(C(=O)Nc3ccc(N4CCOCC4)cc3)c3ccccc3n2)cc(OC)c1OC	TAAR1 antagonist 72 | TAAR1 nonsel count 32 | TAAR1 ant conf 51 | Ga16 nonsel ag inactive | TAAR1 ag count inactive
Cc1cccc(C(=O)NNC(=O)c2ccc(Br)cc2)c1	none
CCCCNCc1cc2ccccc2o1	TAAR1 antagonist 103 | TAAR1 nonsel count inactive | TAAR1 ant conf inactive | Ga16 nonsel ag inactive | TAAR1 ag count inactive
CCOc1c(C)cnc2c1c(=O)n(Cc1ccccc1F)c(=O)n2C	none
COc1cc(/C=N/Nc2nc(-c3ccc(S(=O)(=O)N(C)C)cc3)cs2)ccc1O	TAAR1 antagonist 69 | TAAR1 nonsel count 30 | TAAR1 ant conf inactive | Ga16 nonsel ag inactive | TAAR1 ag count inactive
Cc1ccc(C(=O)OCC(=O)NC2CCCCC2)cc1S(=O)(=O)N1CCCCC1	none
COc1ccc(C(=O)Nc2ccc3c(c2)CCCN3C(=O)c2cccs2)c(OC)c1	TAAR1 antagonist 54.7 | TAAR1 nonsel count 25.9 | TAAR1 ant conf inactive | Ga16 nonsel ag inactive | TAAR1 ag count inactive
CN(c1ccc(OCC(=O)OCC(=O)c2c(N)n(C)c(=O)n(C)c2=O)cc1)S(=O)(=O)c1ccc2ccccc2c1	TAAR1 antagonist 77 | TAAR1 nonsel count 35 | TAAR1 ant conf 56 | Ga16 nonsel ag inactive | TAAR1 ag count inactive
O=C(O)c1ccc(N/N=C/c2ccc(OC(=O)c3cccc(Cl)c3)cc2)cc1	TAAR1 antagonist 84 | TAAR1 nonsel count 48 | TAAR1 ant conf 60 | Ga16 nonsel ag inactive | TAAR1 ag count inactive
COc1ccc(N2CCN(C(=O)c3ccc(CS(=O)(=O)c4ccccc4C)o3)CC2)cc1	TAAR1 antagonist 52 | TAAR1 nonsel count 27 | TAAR1 ant conf inactive | Ga16 nonsel ag inactive | TAAR1 ag count inactive
CCNC(=O)c1cc2c(c(-c3cccc(-c4ccccc4F)c3)n1)[C@H](CCO)N(C(=O)CC)C2	none (no result: OXTR agonist, OXTR potentiate, V1aR counter)
Cc1ccc2nc(-c3ccc(NC(=O)CSc4nc(N)cc(=O)[nH]4)cc3)sc2c1	TAAR1 antagonist 103.3 | TAAR1 nonsel count inactive | TAAR1 ant conf inactive | Ga16 nonsel ag inactive | TAAR1 ag count inactive
O=C(COC(=O)c1cccc(N2C(=O)C3CC=CCC3C2=O)c1)c1ccccc1 (configuration not stated)	TAAR1 antagonist 55 | TAAR1 nonsel count inactive | TAAR1 ant conf inactive | Ga16 nonsel ag inactive | TAAR1 ag count inactive
CCOc1ccccc1NC(=O)c1cc(-c2cc(OC)c(OC)c(OC)c2)nc2ccccc12	TAAR1 antagonist 59 | TAAR1 nonsel count 29 | TAAR1 ant conf 51 | Ga16 nonsel ag inactive | TAAR1 ag count inactive
CCN(CC)c1ccc2nc3c4ccccc4c(=O)cc-3oc2c1	none (no result: OXTR agonist, OXTR potentiate, V1aR counter)
Cc1ccccc1C1c2[nH]c3ccccc3c2C[C@H]2C(=O)N(c3ccccc3C(=O)NCCCN3CCOCC3)C(=O)N12 (some centres not stated)	TAAR1 antagonist 60 | TAAR1 nonsel count 29 | TAAR1 ant conf inactive | Ga16 nonsel ag inactive | TAAR1 ag count inactive

Screening data: PubChem BioAssay, The Scripps Research Institute Molecular Screening Center
